Measured values reported in ChEMBL document CHEMBL4043283, “Discovery and Preclinical Development of IIIM-290, an Orally Active Potent Cyclin-Dependent Kinase Inhibitor” (J Med Chem, 2018).

How the values were obtained:
[1] = tested on: MIA PaCa-2; assay: Cell cycle arrest in human MIAPaCa2 cells assessed as accumulation at G2 phase at 1.5 uM after 24 hrs by propidium iodide staining-based flow cytometric method (reference value: 30%); type: functional
[2] = Efflux ratio of apparent permeability across basolateral to apical side over apical to basolateral side in human Caco2 cells after 90 mins by LC-MS/MS analysis; type: ADME, cell-based; settings: Caco-2
Outline: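 Caco-2 monolayers cultured for 21 days. Test compound applied in HBSS buffer with 10 mM HEPES. Samples drawn from both the apical and basolateral chambers.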

[3] = Intrinsic clearance in mouse hepatocytes assessed per million cells at 3 uM after 180 mins by LC-MS/MS analysis; type: ADME, cell-based, Hepatocyte; settings: read-out: CLH

CN1CC[C@H](c2c(O)cc(O)c3c(=O)cc(/C=C/c4c(Cl)cccc4Cl)oc23)[C@H](O)C1
Activity [1]: 19%
efflux ratio at 1.5 h [2]: 1.8
hepatocyte CLint at 3 µM [3]: 14.9 µL/min/1e6 cells
